Measurements taken from ChEMBL document CHEMBL5678813, “Optimization of a novel series of N-phenylindoline-5-sulfonamide-based acyl CoA:monoacylglycerol acyltransferase-2 inhibitors: Mitigation of CYP3A4 time-dependent inhibition and phototoxic liabilities” (Bioorg Med Chem, 2015).
pIC50: −log10 of the molar value.

Experiments:
[1] = Total clearance in mouse at 0.1 mg/kg, iv administered as cassette dose by LC/MS/MS analysis; format: ADME, organism-based; details: in vivo
Outline: (§1)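 Non-fasted mice dosed by cassette, iv 0.1 mg/kg or po 1 mg/kg suspended in 0.5% methylcellulose aqueous solution; plasma obtained from blood by centrifugation, deproteinized with acetonitrile, and compound concentrations measured by LC/MS/MS.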

[2] = Oral bioavailability in mouse at 1 mg/kg administered as cassette dose by LC/MS/MS analysis; format: ADME, organism-based; details: in vivo; outline: as §1
[3] = test system: NIH3T3; test: Cytotoxicity against BALB/c mouse 3T3 cells assessed as reduction in cell viability at 6.25 uM incubated for 1 hrs in absence of UV irradiation by Celltiter-Glo assay relative to control; format: toxicity, cell-based; details: nih3t3, 1 h
Outline: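 BALB/c 3T3 cells seeded at 2.5 × 10^3 cells/well and grown 1 day. Compound at 6.25 µM in EBSS with 1 mM HEPES, preincubated 1 h. Plate kept dark (–UV) while the paired plate was irradiated. Medium replaced, cultured 24 h more. Viability read as cellular ATP by CellTiter-Glo, % of 1% DMSO control; n = 3, mean ± SD.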

[4] = target: CYP2D6 (Homo sapiens, UniProt P10635); test: Reversible inhibition of CYP2D6 in human liver microsomes using dextromethorphan as substrate at 10 uM incubated for 10 mins by LC/MS/MS analysis relative to control; format: ADME, Microsome; details: probe dextromethorphan
CYP2D6, sequence (P10635 whole entry, canonical isoform): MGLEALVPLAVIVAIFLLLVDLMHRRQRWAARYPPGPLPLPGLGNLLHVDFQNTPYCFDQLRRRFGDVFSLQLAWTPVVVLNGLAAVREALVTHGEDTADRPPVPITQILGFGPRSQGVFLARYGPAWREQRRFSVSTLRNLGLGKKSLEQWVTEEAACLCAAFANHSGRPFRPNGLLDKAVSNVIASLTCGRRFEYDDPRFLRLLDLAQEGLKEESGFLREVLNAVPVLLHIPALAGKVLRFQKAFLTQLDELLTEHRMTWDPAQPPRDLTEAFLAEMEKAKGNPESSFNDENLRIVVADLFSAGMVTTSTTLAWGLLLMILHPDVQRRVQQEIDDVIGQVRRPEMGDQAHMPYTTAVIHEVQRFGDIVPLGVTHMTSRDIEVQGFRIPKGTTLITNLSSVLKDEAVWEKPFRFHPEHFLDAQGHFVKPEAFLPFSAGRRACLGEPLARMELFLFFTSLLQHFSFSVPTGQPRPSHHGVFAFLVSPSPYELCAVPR
Outline: (§2)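 Human liver microsomes at 0.1 mg/mL incubated 10 min at 37 °C with isoform-specific substrate and 10 µM test compound. Pairs: 1A2 tacrine/1-hydroxytacrine; 2C8 paclitaxel/6α-hydroxypaclitaxel; 2C9 tolbutamide/4-hydroxytolbutamide; 2D6 dextromethorphan/dextrorphan; 3A4 midazolam/1'-hydroxymidazolam. Stopped with acetonitrile/water; metabolite measured by LC/MS/MS.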

[5] = target: CYP2C9 (Homo sapiens, UniProt P11712); test: Reversible inhibition of CYP2C9 in human liver microsomes using tolbutamide as substrate at 10 uM incubated for 10 mins by LC/MS/MS analysis relative to control; format: ADME, Microsome; details: probe tolbutamide; outline: as §2
CYP2C9, sequence (P11712 whole entry): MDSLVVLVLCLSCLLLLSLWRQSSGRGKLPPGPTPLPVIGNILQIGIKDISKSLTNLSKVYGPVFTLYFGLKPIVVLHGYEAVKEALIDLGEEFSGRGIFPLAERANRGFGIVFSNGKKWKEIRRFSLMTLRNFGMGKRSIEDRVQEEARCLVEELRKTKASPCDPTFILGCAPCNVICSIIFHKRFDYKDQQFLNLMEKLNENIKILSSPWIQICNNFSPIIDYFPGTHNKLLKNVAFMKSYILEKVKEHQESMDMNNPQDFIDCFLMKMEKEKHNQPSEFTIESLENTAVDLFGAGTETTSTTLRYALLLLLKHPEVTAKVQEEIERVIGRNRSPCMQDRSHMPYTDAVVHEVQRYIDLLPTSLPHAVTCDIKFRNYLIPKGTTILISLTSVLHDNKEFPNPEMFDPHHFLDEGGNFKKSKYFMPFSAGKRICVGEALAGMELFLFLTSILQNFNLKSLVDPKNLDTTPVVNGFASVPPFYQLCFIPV

[6] = AUC in mouse at 1 mg/kg, po administered as cassette dose by LC/MS/MS analysis; format: ADME, organism-based; details: in vivo; outline: as §1
[7] = (§3) In vivo inhibition of MGAT2 in olive oil-induced C57BL/6J mouse model of hypertriglyceridemia assessed as reduction in plasma chylomicron triglyceride level at 3 mg/kg, po preadministered with compound for 6 hrs followed by Pluronic F127 addition for 30 mins and further treated with olive oil for 4 hrs by automatic analyzer relative to control; format: functional; details: time 10.5 hrs
Outline: (§4)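 Male C57BL/6J mice (20–25 g) fasted overnight and dosed orally at 0.3, 1 or 3 mg/kg. Olive oil (8 mL/kg po) or water given 6 h later, with Pluronic F127 500 mg/kg i.p. 30 min before oil. Tail-vein plasma taken at 0, 2 and 4 h and TG measured by automatic analyzer. CM/TG = oil-group TG minus water-group TG; AUC over 4 h; n = 5, mean ± SD; Williams' test vs vehicle.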

[8] = Volume of distribution at steady state in mouse at 0.1 mg/kg, iv administered as cassette dose by LC/MS/MS analysis; format: ADME, organism-based; details: in vivo, read-out: Vdss; outline: as §1
[9] = target: T1, Diacylglycerol O-acyltransferase 2 (Homo sapiens, UniProt Q96PD7); test: Inhibition of N-terminal FLAG-tagged full-length human DGAT2 expressed in recombinant baculovirus infected Sf21 cells using [1-14C]-oleoyl-CoA and 1,2-dioleoyl-glycerol as substrate incubated for 40 mins by TLC analysis
T1 sequence (Q96PD7 whole entry): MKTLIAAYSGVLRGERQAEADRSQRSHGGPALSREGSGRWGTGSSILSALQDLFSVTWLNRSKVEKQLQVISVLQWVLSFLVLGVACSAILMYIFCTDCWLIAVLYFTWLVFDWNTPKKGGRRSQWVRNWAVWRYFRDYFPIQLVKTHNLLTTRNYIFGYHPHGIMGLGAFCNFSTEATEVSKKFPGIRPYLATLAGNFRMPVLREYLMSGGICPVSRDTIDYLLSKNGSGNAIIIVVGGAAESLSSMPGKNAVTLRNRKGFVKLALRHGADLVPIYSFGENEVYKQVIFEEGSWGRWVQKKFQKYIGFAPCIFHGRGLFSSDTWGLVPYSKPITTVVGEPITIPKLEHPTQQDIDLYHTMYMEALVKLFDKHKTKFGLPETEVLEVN
Outline: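 Membranes from baculovirus-infected Sf-21 cells, each enzyme at 30 µg/mL, incubated with 5 µM [1-14C]-oleoyl-CoA and 40 µM 1,2-dioleoyl-glycerol for 40 min at 32 °C. Lipids extracted by modified Bligh & Dyer, resolved on silica TLC, and radioactivity incorporated into lipids quantified.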

[10] = MRT in mouse at 1 mg/kg, po administered as cassette dose by LC/MS/MS analysis; format: ADME, organism-based; details: in vivo; outline: as §1
[11] = Permeability of compound at pH 7.4 by PAMPA assay; format: ADME; details: read-out: permeability
Outline: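 Passive permeability measured by PAMPA at pH 7.4.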

[12] = target: CYP3A4 (Homo sapiens, UniProt P08684); test: Reversible inhibition of CYP3A4 in human liver microsomes using midazolam as substrate at 10 uM incubated for 10 mins by LC/MS/MS analysis relative to control; format: ADME, Microsome; details: probe midazolam; outline: as §2
CYP3A4, sequence (P08684 whole entry): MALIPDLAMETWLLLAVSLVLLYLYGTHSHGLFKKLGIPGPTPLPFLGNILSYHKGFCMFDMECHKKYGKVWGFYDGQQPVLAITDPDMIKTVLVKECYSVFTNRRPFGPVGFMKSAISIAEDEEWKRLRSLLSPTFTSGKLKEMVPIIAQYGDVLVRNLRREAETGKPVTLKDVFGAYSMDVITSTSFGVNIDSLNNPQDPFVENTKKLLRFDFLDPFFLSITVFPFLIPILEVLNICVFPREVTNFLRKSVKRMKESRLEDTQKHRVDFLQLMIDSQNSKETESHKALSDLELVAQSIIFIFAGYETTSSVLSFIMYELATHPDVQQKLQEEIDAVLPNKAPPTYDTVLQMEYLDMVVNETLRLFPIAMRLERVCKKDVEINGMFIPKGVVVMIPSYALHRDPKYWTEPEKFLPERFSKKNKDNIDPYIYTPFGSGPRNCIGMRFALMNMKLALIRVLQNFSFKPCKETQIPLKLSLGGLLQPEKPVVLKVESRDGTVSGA

[13] = test system: Mus musculus; test: as §3, with “level” for “level at 3 mg/kg, po”, “preadministered orally” for “preadministered”, “analyzer” for “analyzer relative to control”; format: functional; details: dose 0.3-3 mg/kg, route po, time 10.5 hrs; outline: as §4

Work on Cn1nc(C(F)(F)F)cc1-c1cnc(N2CCc3cc(S(=O)(=O)Nc4c(F)cc(Cl)cc4F)cc(N4CCCC4=O)c32)nc1 [TP-020] yielded a clearance [1] of 3.42 mL/min/kg, a bioavailability [2] of 50% and an Activity [3] of 99%. For the same compound, the inhibition at 10 min, 10 µM [4] was less than 10%, the inhibition at 10 min, 10 µM [5] was 17% and the AUC [6] was 2440 ng·h/mL. For the same compound, the inhibition in vivo at 3 mg/kg [7] was 100%, the Vd [8] was 0.539 L/kg and the pIC50 [9] was less than 5.00. It also gave an MRT [10] of 3.3 h, a Papp [11] of 16.6 ×10⁻⁶ cm/s and an inhibition at 10 min, 10 µM [12] of less than 10%. The inhibition [13] was “Dose-Dependent Effect”.
